ALR H2O2 inh: blocks human ALR sulfhydryl oxidase activity | P55789 | hit rate 3.8% among 290,000 | purified ALR, DTT oxidation, H2O2 HRP-luminol luminescence | AID 485317 | inhibition, % (no concentration beside the values);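 active means mean replicate inhibition above about 79%, with every replicate also reaching it, limit read from the data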
Target sequence (P55789 whole entry, looked up): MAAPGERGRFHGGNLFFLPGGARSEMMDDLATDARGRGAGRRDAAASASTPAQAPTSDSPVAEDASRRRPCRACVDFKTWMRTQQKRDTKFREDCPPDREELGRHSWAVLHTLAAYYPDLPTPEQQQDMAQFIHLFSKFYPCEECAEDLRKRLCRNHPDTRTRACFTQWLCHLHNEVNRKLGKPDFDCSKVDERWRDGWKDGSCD
PHOSPHO1 inh: PHOSPHO1 (human) inhibition; recombinant PHOSPHO1, absorbance phosphatase assay; hit rate 1.1% among 290,000; AID 1565; inhibition, % at 13.3 µM; Q8TCT1; in the data active means inhibition above about 60%
Target sequence (Q8TCT1 whole entry, looked up): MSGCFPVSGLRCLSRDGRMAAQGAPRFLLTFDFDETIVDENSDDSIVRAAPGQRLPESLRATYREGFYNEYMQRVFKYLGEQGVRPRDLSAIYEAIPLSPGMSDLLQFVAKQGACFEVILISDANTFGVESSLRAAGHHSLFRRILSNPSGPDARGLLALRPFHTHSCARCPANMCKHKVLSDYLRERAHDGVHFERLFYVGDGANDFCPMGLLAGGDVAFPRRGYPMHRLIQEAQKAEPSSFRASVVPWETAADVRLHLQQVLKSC
HSF1 inhib: HSF1 inhibition. NIH3T3-HGL HSE-luciferase, MG132-induced, luminescence 8 h; hits give low values. activity change, negative = inhibition, % at 7.5 µM (by protocol). hit rate 0.77% among 300,000. AID 2098;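 active means more than half of replicate wells show activity change below -50%, luminescence cut by over half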;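 further: luciferase reports HSF-1 transcriptional activity via heat shock element; 0% = median of DMSO wells and -100% = zero luminescence signal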
AI-2 QS mod: modulators of Vibrio harveyi AI-2 quorum sensing system | Vibrio harveyi JMH597 AI-2 luminescence/OD600 ratio, 9 h; hits give low values; strain lacks LuxN and CqsS sensors; 0 = neutral-control median | activity change, % at 7.5 µM | hit rate 0.4% among 300,000 | AID 2094; in the data active means activity change below about -75%, passing the limit was not always enough;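 further: luminescence divided by OD600 gain over 9 h not by final OD600 alone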
HCV core dimer: HCV core protein dimerization inhibition. TR-FRET GST/Flag-core106 dimerization, 1536-well. inhibition, % at 5 µM. hit rate 0.33% among 300,000. AID 1899;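 active means inhibition above the mean of all tested compounds plus 3 SD, set per screening campaign, cut at about 45% in these data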
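Assay system: GST-tagged and Flag-tagged HCV core protein residues 1-106 / Times: compound-protein-antibody incubation 4 h at 22.5 °C / Signal: time-resolved FRET, ex 340 nm, em 617 and 671 nm / Evaluation: % inhibition based on acceptor/donor emission ratio / Benchmarks: wells lacking GST-core106 and wells with excess unlabelled core106 / Repeats: singlicate, one well per compound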
HSF-1 act: increases HSF-1 driven luciferase reporter signal; hit rate 1.7% among 300,000; activation, % at 9 µM; NIH3T3-HGL HSF-1 luciferase reporter, MG132, 8 h; 100% = twice DMSO control signal;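 active means mean replicate activation of at least 50% with a set share of replicates each reaching 50%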;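 further: 0% = median of the neutral control wells and 100% = twice that signal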
Numbers without * were called inactive; x = no result shown. Most compounds without a hit are left out; they make up all but 6.8% or so of the library.

SMILES	ALR H2O2 inh	PHOSPHO1 inh	HSF1 inhib	AI-2 QS mod	HCV core dimer	HSF-1 act
Cc1cccn2c(NC(=O)c3cccs3)c(-c3ccccc3)nc12	50	4	11	-4	-6	-7
O=C(CNc1cccc2ccccc12)N/N=C/c1ccc([N+](=O)[O-])cc1	-26	3	31	32	1	77*
S=C(NCCCNC(=S)Nc1ccccc1)Nc1ccccc1	-9	0	-2	-4	1	-11
O=C(c1cccc(NC2=NC3CS(=O)(=O)CC3S2)c1)N1CCN(c2ncccn2)CC1 (stereo not given)	-1	18	-3	37	-1	-13
CCOc1ccc(S(=O)(=O)N2CCOCC2)cc1NC(=O)CSC(=S)N1CCCC1	-7	x	-6	4	3	-21
CC(C)Nc1c(N)c(=O)oc2ccccc12	92*	25	1	23	-11	-22
Cc1ccc(-n2nnnc2SCC(=O)c2cc(C)n(CC3CCCO3)c2C)cc1 (stereo not given)	-7	74*	8	30	-1	32
CCCNC(=O)c1ccc(Cn2cc(-c3ccc(OC)cc3)nc2C(C)N)cc1 (stereo not given)	2	x	-7	6	-6	-27
CCCc1nn(C)c2c(=O)[nH]c(-c3cc(S(=O)(=O)N(CCO)CCO)ccc3OCC)nc12	-7	63*	-6	9	-4	-9
CN(c1ccccc1)c1ncccn1	-3	x	-89*	10	-2	-91
Cn1c(CCNC(=O)c2ccc(Cl)cc2)n[nH]c1=S	96*	-65	-9	18	-5	-4
CC1=CC(=C2C(=O)c3ccccc3C2=O)C=C(C)N1C	0	39	14	4	-10	23
C=CCNC(=S)Nc1ccc(N(C)C)cc1	99*	21	22	-3	-6	30
Cc1ccc(C2C(C#N)=C(N)Oc3c2sc2ccccc32)o1 (stereo not given)	-21	12	x	21	80*	x
Cc1ccc(-n2nc3c(c2NC(=O)C(C)(C)C)CSC3)c(C)c1	x	88*	4	4	4	15
Cc1cccc(C)c1OCC(=O)Nc1oc(-c2ccccc2)c(-c2ccccc2)c1C#N	-2	x	-6	27	33	0
COc1cccc(-c2nc(CS(=O)(=O)CC(=O)N3CCN(C)CC3)c(C)o2)c1	97*	-5	0	3	-10	6
Cc1ccc(C)c(Cn2ncc3ccccc32)c1	-11	38	1	4	11	1
Cc1ccc(NCc2nc3ccccc3n2C)c(C)c1	98*	51	33	21	1	64*
Cc1ccc(-n2cccc2C(=S)N=P(N(C)C)(N(C)C)N(C)C)cc1	8	67*	-7	-1	-3	-12
CCc1cc2c(Nc3ccccc3O)nc(C)nc2s1	5	40	6	13	x	-7
CC(C)c1ccc(NC(=O)c2cccc(Br)c2)cc1	-10	4	38	17	-2	78*
CCC(Oc1ccccc1)C(=O)Nc1cc(C)on1 (stereo not given)	4	26	5	-2	10	17
Cc1c(O)ccc2c(O)c(NC(=O)c3ccc4c(c3)CCC(C)(C)O4)c(=O)oc12	74	30	-2	20	-2	-6
COCCNC(=O)c1cc2c3ccccc3n(C)c2s1	99*	18	1	14	-1	3
SMILES	ALR H2O2 inh	PHOSPHO1 inh	HSF1 inhib	AI-2 QS mod	HCV core dimer	HSF-1 act
O=C(C1CC1)N1CCN(c2ccc(O)cc2)CC1	99*	32	-4	x	-12	19
O=C1/C(=C\c2ccc(Br)o2)SC(=Nc2ccccc2)N1c1ccccc1	3	24	29	24	59*	46
O=c1c2ccccc2nc(COc2ccccc2)n1/N=C/c1ccc(O)cc1O	77*	12	4	56	-3	0
CC1CN(C(c2ccco2)c2sc3ncnn3c2O)CC(C)O1 (stereo not given)	-6	100*	-4	10	8	-1
CCc1sc(NC(=O)C(C)C)nc1-c1ccccc1	-8	30	2	4	-3	2
CCCCC(=O)Nc1ccc(C(=O)NCCc2ccc(S(N)(=O)=O)cc2)cc1	-6	-8	-68*	8	-1	-73
CCOC(=O)c1cc2sccc2n1CC(=O)N1CCN(C(=O)c2ccco2)CC1	-1	-14	-6	9	-1	9
Cc1ccccc1OCCNC(=O)/C=C/c1ccc([N+](=O)[O-])cc1	-38	-17	-1	0	9	1
Cc1noc(C)c1COc1ccc(C(=O)Nc2cccnc2)cc1	x	-50	5	31	x	1
N#C/C(=C\c1ccc(O)c(O)c1)C(=O)N1CCc2ccccc21	99*	x	x	x	-6	x
O=C(CSCC(=O)N1CCCc2ccccc21)Nc1nc(-c2ccccc2)cs1	100*	4	8	10	13	-3
Cc1ccc(NC(=O)COc2ccc3c(c2)OCO3)c(C)c1	-3	x	x	x	x	x
Cc1ccccc1C(=O)Nn1cnc2ccccc2c1=O	-14	32	12	7	-1	10
Cc1cc(N)ccc1NC(=O)c1ccccc1	98*	22	-32	16	-2	-26
Cc1ccc(/C([O-])=C(/C(=S)NCc2ccco2)[n+]2ccccc2)cc1	-21	100*	-7	28	42	-3
CCn1c(/C=C/c2c(C)n(CC)c3ccccc23)nc2ccccc2c1=O	-5	-3	-1	17	1	7
Cc1ccc(S(=O)(=O)Cc2ccc(C(=O)NC3CCCCCC3)o2)cc1	-11	26	2	5	2	-1
Cc1cc(C)c2c(c1)/C(=N\N=c1\sc3ccccc3n1C)C(=O)N2	x	34	3	11	10	-5
CCOC(=O)N1CCN(C(=O)C2CCC(=O)N(CCCN3CCCC3=O)C2)CC1 (stereo not given)	-9	37	3	17	10	10
NS(=O)(=O)c1ccc(NC(=O)COC(=O)CSc2n[nH]c(-c3ccccc3)n2)cc1	3	71*	-2	12	9	-4
COC(=O)COc1cccc2c(=O)n(CC(=O)N3CCCc4ccccc43)ccc12	89*	-14	3	-2	6	31
Cc1ccc(S(=O)(=O)c2c(C(=O)c3ccccc3)cnc3cc4c(cc23)OCCO4)cc1	-12	4	-66*	2	16	-74
COc1ccc(-c2cc(-c3ccccc3O)[nH]n2)cc1OC	x	1	67	10	-3	106*
NC(=O)C(c1ccc(Cl)cc1)c1ccc(Sc2ccc(Cl)cc2)nn1 (stereo not given)	-8	-4	-3	-83*	1	7
O=C(Nc1ccc(F)cc1)Nc1ccc(S(=O)(=O)N2CCCC2)cc1	11	x	x	x	x	x
